Experimental data taken from ChEMBL document CHEMBL1157636, “Novel C-aryl glucoside SGLT2 inhibitors as potential antidiabetic agents: 1,3,4-Thiadiazolylmethylphenyl glucoside congeners” (Bioorg Med Chem, 2010).

Columns and labels:
[1] = target: T1, Sodium/glucose cotransporter 2 (Homo sapiens, UniProt P31639); experiment: Inhibition of human recombinant SGLT2 expressed in CHO cells by liquid scintillation counting; type: cell-based
T1 sequence (P31639 whole entry): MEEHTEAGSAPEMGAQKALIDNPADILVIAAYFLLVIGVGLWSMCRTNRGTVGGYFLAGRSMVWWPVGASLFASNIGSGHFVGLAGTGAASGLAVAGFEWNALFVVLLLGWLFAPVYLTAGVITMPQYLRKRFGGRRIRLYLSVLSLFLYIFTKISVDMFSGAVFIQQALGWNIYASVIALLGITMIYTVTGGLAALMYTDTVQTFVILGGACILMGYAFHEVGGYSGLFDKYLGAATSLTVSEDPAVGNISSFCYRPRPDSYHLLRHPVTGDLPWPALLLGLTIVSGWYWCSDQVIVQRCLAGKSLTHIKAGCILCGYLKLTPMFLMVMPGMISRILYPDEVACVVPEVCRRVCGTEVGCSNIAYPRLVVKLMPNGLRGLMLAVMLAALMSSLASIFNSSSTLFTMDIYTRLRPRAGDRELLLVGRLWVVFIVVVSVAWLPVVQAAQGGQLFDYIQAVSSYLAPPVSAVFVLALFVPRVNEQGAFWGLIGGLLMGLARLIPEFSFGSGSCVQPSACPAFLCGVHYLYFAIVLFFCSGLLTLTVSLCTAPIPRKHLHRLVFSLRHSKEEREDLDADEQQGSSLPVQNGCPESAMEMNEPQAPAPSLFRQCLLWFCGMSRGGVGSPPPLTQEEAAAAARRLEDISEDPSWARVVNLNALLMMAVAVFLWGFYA
How it was run: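 hSGLT2 cloned from human kidney cDNA; stable clones selected by G418 resistance. Preincubated 10 min at 37 °C in sodium-free choline buffer pH 7.4. Then 2 h at 37 °C in Na⁺ uptake buffer with 1 mM unlabeled AMG plus ¹⁴C-AMG and inhibitor or DMSO. Washed, radioactivity counted; IC50 by nonlinear regression.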

[2] = test system: Rattus norvegicus; experiment: Effect on urinary glucose excretion in normal fasted Sprague-Dawley rat at 10 mg/kg, po subsequently co-treated with glucose measured up to 24 hrs relative to untreated control; type: ADME, organism-based, Urine; parameters: dose 10 mg/kg, route oral; conditions: in vivo
How it was run: (§1)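 Overnight-fasted male SD rats placed in metabolism cages for 24 h baseline urine, then randomized and given single oral drug or vehicle followed by oral 50% aqueous glucose (2 g/kg). Urine collected 24 h, re-fed 1 h after glucose challenge. Urine volume measured and glucose determined enzymatically. Values normalized per 200 g body weight; means ± S.E.M., ANOVA with Dunnett's test.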

[3] = Tmax in Sprague-Dawley rat at 5 mg/kg, po; type: ADME, organism-based; parameters: dose 5 mg/kg, route oral; conditions: in vivo
[4] = Oral bioavailability in Sprague-Dawley rat at 5 mg/kg; type: ADME, organism-based; conditions: in vivo
[5] = test system: Mus musculus; experiment: Antidiabetic activity in db/db mouse assessed as reduction in blood glucose level at 10 mg/kg, po after 4 hrs relative to untreated control; type: functional; parameters: scale not given: the % may be the effect or the level left
How it was run: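 Diabetic db/db mice (n = 4 per group), randomized by weight and given single oral dose of vehicle or drug. Reduction versus vehicle controls at 4 h; means ± S.E.M., one-way ANOVA with Dunnett's test.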

[6] = Cmax in Sprague-Dawley rat at 5 mg/kg, po; type: ADME, organism-based; parameters: dose 5 mg/kg, route oral; conditions: in vivo
[7] = Elimination half life in Sprague-Dawley rat at 5 mg/kg, po; type: ADME, organism-based; parameters: dose 5 mg/kg, route oral; conditions: in vivo, read-out: beta t1/2 (converted)
[8] = test system: Rattus norvegicus; experiment: Effect on urine volume in normal fasted Sprague-Dawley rat at 10 mg/kg, po subsequently co-treated with glucose measured up to 24 hrs relative to untreated control; type: ADME, organism-based; parameters: dose 10 mg/kg, route oral; conditions: in vivo; how it was run: as §1
[9] = test system: Rattus norvegicus; experiment: Effect on urinary glucose excretion in normal fasted Sprague-Dawley rat at 10 mg/kg, po subsequently co-treated with glucose measured up to 24 hrs relative to untreated control; conditions: in vivo

Compound | IC50 [1] [µM] | also measured
Cc1noc(C)c1-c1nnc(Cc2cc([C@@H]3O[C@H](CO)[C@@H](O)[C@H](O)[C@H]3O)ccc2Cl)s1 | > 10 | 
CCc1noc(C)c1-c1nnc(Cc2cc([C@@H]3O[C@H](CO)[C@@H](O)[C@H](O)[C@H]3O)ccc2Cl)s1 | > 10 | 
OC[C@H]1O[C@@H](c2ccc(Cl)c(Cc3nnc(-c4csc(-c5ccncc5)n4)s3)c2)[C@H](O)[C@@H](O)[C@@H]1O | 0.0726 | 
CCCc1nnc(Cc2cccc([C@@H]3O[C@H](CO)[C@@H](O)[C@H](O)[C@H]3O)c2)s1 | 6.91 | 
CC(C)(C)c1nnc(Cc2cccc(C3O[C@H](CO)[C@@H](O)[C@H](O)[C@H]3O)c2)s1 (some centres not stated) | > 10 | 
CC(C)(c1ccc(Cl)cc1)c1nnc(Cc2cc(C3O[C@H](CO)[C@@H](O)[C@H](O)[C@H]3O)ccc2Cl)s1 (some centres not stated) | > 10 | 
Cn1nc(-c2nnc(Cc3cc([C@@H]4O[C@H](CO)[C@@H](O)[C@H](O)[C@H]4O)ccc3Cl)s2)c2ccccc21 | 3.28 | 
OC[C@H]1O[C@@H](c2ccc(Cl)c(Cc3nnc(-c4ccco4)s3)c2)[C@H](O)[C@@H](O)[C@@H]1O |  | fold change (FC) [2]: 100; Tmax [3]: 19.8 min; bioavailability [4]: 7.7%; Activity [5]: 72.8%; Cmax [6]: 50 ng/mL; half-life [7]: 51.6 min; fold change (FC) [8]: 1.4; fold change (FC) [9]: 100
OC[C@H]1OC(c2ccc(Cl)c(Cc3nnc(Cc4ccc(Cl)cc4)s3)c2)[C@H](O)[C@@H](O)[C@@H]1O (some centres not stated) | 2.39 | 
COc1ccc(Cc2ccccc2O[C@@H]2O[C@H](CO)[C@@H](O)[C@H](O)[C@H]2O)cc1 [SERGLIFLOZIN A] | 0.00625 | 
